Published values collected from several papers.
Lines come from different studies, so protocols differ.
Read-out: metabolic stability
Medium: liver microsomes

CCC(F)(F)c1nc2nc(C)cc(Nc3ccc(C(F)(F)F)cc3)n2n1
microsomal CLint (mouse; 1 µM; pH 7.4): < 10 µL/min/mg

CS(=O)(=O)c1ccc(-c2cnc(N)c(-c3ccc(C(F)(F)F)nc3)c2)cc1
microsomal CLint (male CD-1 mouse; 1 µM): < 11.6 µL/min/mg

Cc1cccc(N2CCN(c3nc(-c4ccccn4)nc4ccccc34)CC2)n1
microsomal CLint (mouse): 513 µL/min/mg

Cc1cc(Nc2ccc(C(F)(F)F)cc2)c2ccccc2n1
microsomal CLint (mouse): 98 µL/min/mg

Oc1ccc(-c2nc(N3CCC(c4ccccn4)C3)c3ccccc3n2)cc1 (stereo not shown)
microsomal CLint (mouse): 388 µL/min/mg

Cc1cc(NC(=O)Nc2ccc3c(c2)OC(F)(F)O3)cc(C(F)(F)F)n1
microsomal CLint (mouse): 36 µL/min/mg

c1ccc(C2CCN(c3nc(-c4ccco4)nc4ccccc34)C2)nc1 (stereo not shown)
microsomal CLint (mouse): 539 µL/min/mg

CCOC(=O)c1c(-c2cccc(Oc3ccccc3)c2)[nH]c2cc(OC)ccc2c1=O
microsomal CLint (female CD-1 mouse; 19.8 µM; pH 7.4): > 15 µL/min/mg

c1ccc(CN2CCN(c3nc(-c4ccccn4)nc4ccccc34)CC2)cc1
microsomal CLint (mouse): 393 µL/min/mg

Cc1cc(Nc2ccc(S(F)(F)(F)(F)F)cc2)n2nc(C(F)(F)F)nc2n1
microsomal CLint (mouse; 1 µM; pH 7.4): < 10 µL/min/mg

c1ccc(CCNc2nc(-c3ccccn3)nc3ccccc23)nc1
microsomal CLint (mouse): 336 µL/min/mg

O=C(C1CCCCC1)N1CC(=O)N2CCc3ccccc3[C@@H]2C1
microsomal CLint (mouse; 0.1 µM; pH 7.4): > 1000 µL/min/mg

CCOC(=O)c1c(-c2cccc(Cl)c2)[nH]c2cc(OC)c(F)cc2c1=O
microsomal CLint (female CD-1 mouse; 19.8 µM; pH 7.4): < 4 µL/min/mg

CCC(F)(F)c1nc2nc(C)cc(Nc3ccc(S(F)(F)(F)(F)F)cc3)n2n1
microsomal CLint (mouse; 1 µM; pH 7.4): < 10 µL/min/mg

O=C(Nc1ccc2c(c1)B(O)OC2)Nc1ccc(F)c(C(F)(F)F)c1
microsomal CLint (mouse): 34 µL/min/mg

COc1cc2[nH]c(-c3cccc(Oc4ccccc4)c3)c(C(=O)OCCCN3CCOCC3)c(=O)c2cc1F
microsomal CLint (female CD-1 mouse; 19.8 µM; pH 7.4): > 15 µL/min/mg

c1ccc(-c2nc(NCc3cccnc3)c3ccccc3n2)nc1
microsomal CLint (mouse): 64 µL/min/mg

CCOC(=O)c1c(-c2cccc(Cl)c2)[nH]c2cc(OC)ccc2c1=O
microsomal CLint (female CD-1 mouse; 19.8 µM; pH 7.4): > 15 µL/min/mg

CCOC(=O)C1=C(C)N/C(=C/c2cc(CC)n(-c3ccccc3C(F)(F)F)c2CC)C1=O
microsomal CLint (mouse; 1 µM): 143 µL/min/mg
